In the library only some 3.7% were active in any assay of this set; here they are far more common.
KCNQ1 pot: potentiators or activators of human KCNQ1 potassium channel | actives 0.35% (n = 310,000) | CHO-K1 KCNQ1, thallium flux FluxOR fluorescence; hits give high values | P51787 | B-score at 10 µM | AID 2648;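 active means fluorescence ratio B-score, a plate-corrected score, at least three library SD, with initial intensity B-score within 5 SD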
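Doses: Single concentration per compound, DMSO matched to controls | Test system: KCNQ1-transfected CHO-K1 cells | Timing: 90 min dye loading and 20 min compound exposure, both at room temperature | Measured by: Kinetic FluxOR thallium fluorescence, 10-s 1-Hz baseline, 110-s post-stimulus read | Medium: Assay buffer with matched DMSO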
KCNK9 inh: blocks the human KCNK9 two-pore domain potassium channel | Q9NPC2 | actives 1.2% (n = 310,000) | B-score at 10 µM | HEK293 KCNK9, FluxOR thallium flux fluorescence; hits give low values | AID 488922;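 active means ratio B-score over 3 SD below the library mean, with starting fluorescence within 5 SD of its mean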;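 further: negative B-score means less thallium flux so channel inhibition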
KCNQ1 inh: inhibitors of human KCNQ1 potassium channel. P51787. CHO-K1 KCNQ1, FluxOR thallium flux fluorescence; hits give high values. B-score at 10 µM. actives 1.3% (n = 310,000);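 active means compounds whose thallium flux B-score, printed positive for inhibition, exceeds three library SD while starting fluorescence stays within three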;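 further: channel opened by potassium depolarization with thallium stimulus after 20 min compound exposure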
KCNK3 inh: human KCNK3 channel inhibition, primary screen | AID 602410 | CHO-KCNK3 thallium flux, FluxOR fluorescence; hits give low values | actives 0.84% (n = 340,000) | B-score at 10 µM | O14649;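 active means B-score under library mean minus 4 SD, starting fluorescence ratio at most library mean plus 5 SD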;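 further: more negative B-score means stronger inhibition of thallium flux through KCNK3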
hERG protect: shields human hERG channel from block by proarrhythmic agents; actives 0.51% (n = 310,000); CHO-hERG, FluxOR thallium flux, dofetilide IC70 present; AID 1511; activation (rescue from dofetilide block), less the hit threshold, % at 10 µM; Q12809;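 active means activation above the mean of controls blocked by dofetilide plus 5 SD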;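 further: thallium influx through hERG after potassium depolarization seen as dye fluorescence rise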
Kir21 block: Kir2.1 (mouse) channel inhibition; P35561; HEK293-Kir2.1, FluxOR thallium flux fluorescence; hits give low values; actives 0.85% (n = 310,000); AID 1672; B-score at 10 µM;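 active means fluorescence ratio B-score at or below minus 3 SD of library scores, with starting-brightness B-score within 2 SD, cut at about -4.2 in these data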;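 further: channel flux triggered by added potassium and thallium sulfate stimulus; B-score of peak minus minimum fluorescence over baseline after thallium stimulus; more negative B-score means stronger Kir2.1 block with less thallium influx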
Target sequence (P35561 whole entry, looked up): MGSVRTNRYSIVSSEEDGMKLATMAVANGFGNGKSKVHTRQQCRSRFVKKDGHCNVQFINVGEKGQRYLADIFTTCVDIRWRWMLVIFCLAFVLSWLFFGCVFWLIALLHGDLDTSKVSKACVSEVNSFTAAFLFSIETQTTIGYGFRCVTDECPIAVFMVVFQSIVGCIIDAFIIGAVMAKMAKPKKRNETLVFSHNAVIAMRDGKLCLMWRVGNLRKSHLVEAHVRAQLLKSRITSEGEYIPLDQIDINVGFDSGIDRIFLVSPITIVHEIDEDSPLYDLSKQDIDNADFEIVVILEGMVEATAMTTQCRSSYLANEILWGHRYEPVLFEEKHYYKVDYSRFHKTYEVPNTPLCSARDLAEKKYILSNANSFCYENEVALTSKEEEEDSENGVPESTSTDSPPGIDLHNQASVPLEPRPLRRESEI
KCNK9 block conf: human KCNK9 inhibitor confirmation | inhibition, % at 10 µM | actives 43% (n = 4,900) | shares compounds with KCNK9 inh | HEK293 KCNK9 cells, FluxOR thallium flux fluorescence;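 active means thallium signal inhibited by more than 5 SD of the compound-free buffer control wells, on both duplicate plates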;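 further: 0% = assay buffer control wells without compound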
Kir21 sel: tests whether KCNK9 modulators also affect mouse Kir2.1; shares compounds with KCNK9 inh; Kir2.1 cells, FluxOR thallium flux fluorescence; inhibition, % at 10 µM; actives 4% (n = 4,900); AID 492993;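 active means thallium signal drop more than 5 SD beyond the mean of the no-compound control wells, seen in both duplicate plates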;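 further: signal is fluorescence rise after thallium addition divided by baseline fluorescence; plate controls were assay buffer only for no effect and full block by chlorpromazine control for full effect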
HEK293 Tl ctr: second check of KCNK9 modulator effects in non-induced HEK293 cells | shares compounds with KCNK9 inh | FluxOR thallium flux | inhibition, % at 10 µM | actives 40% (n = 4,900);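 active means thallium signal drop beyond 5 SD of the untreated control mean, on both duplicate plates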;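 further: plate controls were buffer only IC0 wells for no effect and SID17386958 at its maximal inhibitory level for full effect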
KCNK3 confirm: human KCNK3 channel inhibition, confirmation assay | AID 651638 | ratio percent of control, % at 10 µM | shares compounds with KCNK3 inh | CHO-KCNK3 thallium flux, FluxOR fluorescence; 0% buffer, 100% carvedilol maximal block | actives 99% (n = 2,400);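 active means ratio percent of control, averaged over triplicates, above buffer control mean plus 5 SD, cut at about 64% in these data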;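 further: ratio is the fluorescence rise from min to max over baseline after thallium stimulus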
KCNK3 noninduced: KCNK3 inhibitor counter-screen hit in non-induced cells. shares compounds with KCNK3 inh. non-induced KCNK3 parental cells, FluxOR thallium flux; hits give low values. thallium flux ratio (lower = more inhibition) at 10 µM. actives 40% (n = 2,400). AID 651747;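 active means thallium flux ratio, averaged over three wells, more than 5 SD below the buffer control mean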;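 further: host cells are CHO cells without KCNK3 induction; ratio is peak minus trough fluorescence over baseline then normalized to buffer controls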
Starred values were filed as active, the others as inactive; i = inactive; . = no result shown.

SMILES	KCNQ1 pot	KCNK9 inh	KCNQ1 inh	KCNK3 inh	hERG protect	Kir21 block	KCNK9 block conf	Kir21 sel	HEK293 Tl ctr	others
Cc1ccsc1C(=O)C1CCCN(Cc2cc3ccccc3o2)C1 (centres undefined)	i	i	i	i	-12.4	-1.01	i	i	i
CCOc1ccc(-c2cc(C)[n+](CCO)c(-c3ccc(OCC)cc3)c2)cc1	i	i	i	i	-3.5	0.68	.	.	.
Cc1ccc(-n2nc(C)c3c2NC(=O)CSC3c2ccc3c(c2)OCO3)cc1 (centres undefined)	i	-13.2*	i	i	-11.1	-0.03	36.5%*	i	31.0%*
COC(=O)C1=C(c2cc3ccccc3s2)C[C@@H]2CC[C@H]1N2C(=O)N1CCC(C)CC1	i	i	i	i	-10.9	-0.9	i	i	i
CSc1ncc(CN2CCCC(C(=O)c3sccc3C)C2)cn1 (centres undefined)	i	i	i	i	-5.3	-0.66	i	i	i
Cc1ccc(CN2CCCN(Cc3ccc(C)cc3)S2(=O)=O)cc1	i	i	i	i	-4.3	-0.66	i	i	i
OCC1CO1 (centres undefined)	.	.	.	i	.	.	.	.	.
CN1C(=O)C(=Cc2c(OCc3cnc(Cl)s3)ccc3ccccc23)C(=O)N(C)C1=O	i	-15.4*	i	-9.03*	-25.2	-0.24	70.0%*	i	27.0%*	KCNK3 confirm=101.3*;KCNK3 noninduced=i
CSc1ccc(C(=O)C2CCCN(Cc3cnc(SC)nc3)C2)cc1 (centres undefined)	i	i	i	i	-9.6	0.53	i	i	i
CC(NCc1ccccc1C(F)(F)F)C(O)c1ccccc1 (centres undefined)	i	i	i	i	-4.8	1.62	.	.	.
CC(=O)[C@@]1(O)CCC2C3CC=C4C[C@@H](O)CC[C@]4(C)C3CC[C@@]21C (some centres undefined)	.	.	.	i	.	.	.	.	.
FC(F)(F)c1cccc(-n2nnnc2C2(N3CCOCC3)CCCCC2)c1	i	-9.98*	i	i	-6.7	0.16	42.5%*	i	35.0%*
Oc1c(Cl)c(Cl)c(Cl)c(Cl)c1Cl	i	i	i	i	-13.8	0.83	i	i	i
Cc1ccc(CN2CCCC(C(=O)c3cccc(C(F)(F)F)c3)C2)o1 (centres undefined)	i	i	i	i	-14.7	-1.67	i	i	i
COc1cc(C)c(CN2CC=C(c3ccc(F)cc3)CC2)cc1C	i	i	i	i	-9.1	0.94	i	i	i
CCc1ccc(N2C(=O)NC(=O)/C(=C/c3cccn3CCOc3ccc(C(C)CC)cc3)C2=O)cc1 (centres undefined)	i	i	i	i	-1.9	1.63	i	i	i
COc1cc(CN2CC=C(c3ccc(F)cc3)CC2)cc(OC)c1	i	i	i	i	-5.8	-0.71	.	.	.
CC1=C(C)CC2(C(=O)NC(=O)NC2=O)C(C)C1 (centres undefined)	.	.	.	i	.	.	.	.	.
CC1(C)CC(CCNCc2ccc3c(c2)OCO3)(Cc2ccccc2)CCO1 (centres undefined)	i	i	i	i	-7.0	-2.8	.	.	.
CCCCCn1c(=O)c(C(=O)Nc2cccc(C)n2)c(O)c2ccccc21	i	i	i	i	-4.0	-1.53	.	.	.
NS(=O)(=O)c1nc[nH]c1[N+](=O)[O-]	.	.	.	i	.	.	.	.	.
CCC1(CCO)C(=O)NC(=S)NC1=O	.	.	.	i	.	.	.	.	.
Cc1cnc[nH]1	.	.	.	i	.	.	.	.	.
Cc1ccc2c(CN3CC=C(c4ccccc4)CC3)cc(=O)oc2c1C	i	i	i	i	-13.2	2.33	i	i	i
N#CC1=C(N)Oc2c(c(=O)sc3ccccc23)C1c1cccnc1 (centres undefined)	i	i	i	i	-6.3	0.55	.	.	.
SMILES	KCNQ1 pot	KCNK9 inh	KCNQ1 inh	KCNK3 inh	hERG protect	Kir21 block	KCNK9 block conf	Kir21 sel	HEK293 Tl ctr	others
O=C1NC(=O)N(Cc2cccs2)C(=O)/C1=C/c1ccc(N2CCOCC2)cc1	i	i	i	i	-13.1	2.73	.	.	.
O=C(CCc1nnc2ccc(NCc3ccc(F)cc3)nn12)N1CCC2(CC1)OCCO2	i	i	i	i	-8.6	0.17	.	.	.
Cc1cccc(CN2CCN(c3ccc(Cl)cc3)CC2)c1	i	i	i	i	-21.0	-1.86	i	i	i
COC(=O)C1=C(c2ccc(-c3ccccc3)c(F)c2)C[C@@H]2CC[C@H]1N2C(=O)NCc1cc(C)oc1C(F)(F)F	.	.	.	i	.	.	.	.	.
C[n+]1c(-c2ccccc2)cc(-c2ccc(Cl)cc2)cc1-c1ccccc1	i	i	i	i	-23.2	-3.24	.	.	.
Cc1ccc(CN2CCCC(C(=O)c3sccc3C)C2)o1 (centres undefined)	i	i	i	i	-14.5	0.41	i	i	i
O=C(O)c1ccc(NC(=O)N2C[C@H]3C[C@@H](C2)c2cccc(=O)n2C3)cc1	i	i	i	i	-7.0	-0.96	.	.	.
CCNC(=O)NNC(=O)C1CC(c2cccnc2)=NO1 (centres undefined)	i	i	i	i	-1.8	0.01	.	.	.
O=C(CF)N(O)c1ccc(C=Cc2ccccc2)cc1	.	.	.	i	.	.	.	.	.
O=c1[nH]c(=S)n(CCC2=CCCCC2)c(O)c1/C=N/Nc1ccccc1	i	i	i	i	-13.4	-1.94	i	i	25.0%*
CC=C(CC)C1(CCC)C(=O)NC(=S)NC1=O	.	.	.	i	.	.	.	.	.
